Assay results collected from several papers.
Each line is one published result; the experiments were not run side by side.
Target: Serine/threonine-protein kinase Sgk1 (SGK1, Homo sapiens, UniProt O00141)

| SMILES | test | conditions | quantity | result |
| --- | --- | --- | --- | --- |
| CCN(CC)CCNC(=O)c1c(C)[nH]c(/C=C2\C(=O)Nc3ccc(F)cc32)c1C | enzyme activity, inhibitor | 10 µM | inhibition | 86% |
| CC1=C(C#N)C(c2ccc3c(c2)c(NC(=O)c2ccccc2C)nn3C)C(C#N)=C(C)N1 | cell-free assay, competition with immobilised ligand | 1 µM | remaining binding | 89% |
| CN(c1ncccc1CNc1nc(Nc2ccc3c(c2)CC(=O)N3)ncc1C(F)(F)F)S(C)(=O)=O | enzyme activity, inhibitor | 1 µM | inhibition | 13.4% |
| Cc1ccc(Nc2nccc(N(C)c3ccc4c(C)n(C)nc4c3)n2)cc1S(N)(=O)=O | enzyme activity, inhibitor | 0.3 µM | inhibition | -14% |
| O=C(Nc1cnn(-c2csc(C(=O)NC3COC3)c2)c1)Nc1ccccc1Cl | enzyme activity, inhibitor | 5 µM | remaining activity | 93.7% |
| CNCc1ccc(-c2cc(-c3nc(-c4ccc(S(=O)(=O)C(C)C)cc4)cnc3N)on2)cc1 | enzyme activity, inhibitor | 2 µM | inhibition | 0% |
| O=C1Nc2ccc(Cl)cc2C1=Cc1cc(Cl)c(O)c(Cl)c1 | cell-free assay | 0.5 µM | remaining signal | 91.3% |
| CO[C@@H](C)c1c(Nc2ccc([C@@H](N(C)C(=O)C3CCS(=O)(=O)CC3)C(F)(F)F)cc2)cnc2cc(Cl)nn12 | cell-free assay, competition with immobilised ligand | 1 µM | remaining binding | 89% |
| Cc1cc(NC(=O)c2cccc3cc(-c4cccc5[nH]nc(N)c45)ccc23)ccc1F | enzyme activity, inhibitor | 0.1 µM | activity vs control | 87% |
| COc1cc(Nc2cnc(C#N)c(O[C@H](C)CN(C)C)n2)ncc1-c1cnn(C)c1 | enzyme activity, inhibitor, radiometric | 1 µM | remaining activity | 79% |
| COc1cc(/C=C/C(=O)CC(=O)/C=C/c2ccc(O)c(OC)c2)ccc1O | enzyme activity, inhibitor | 1 µM | activity vs control | 82% |
| Cn1c(=O)n(-c2ccc(C(C)(C)C#N)cc2)c2c3cc(-c4cnc5ccccc5c4)ccc3ncc21 | enzyme activity, inhibitor | 10 µM | remaining activity | 98% |
| COc1cc(Cl)c(C(=O)N[C@@H](CN[C@H]2CC[C@@H](N)CC2)Cc2ccc(C#N)cc2)cc1-c1ccc(CN[C@H](C)c2ccc(C)cc2)o1 | enzyme activity, inhibitor | 1 µM | remaining activity | 94% |
| COc1cc2ncnc(Nc3ccc(Oc4ccccc4)cc3C)c2cc1OC | enzyme activity, inhibitor | 1 µM | inhibition | 8% |
| CC(=O)C1=C(C)N(c2cccc(C(F)(F)F)c2)C(=O)N[C@@H]1c1ccc(C#N)nc1 | cell-free assay, competition with immobilised ligand | 1 µM | remaining binding | 100% |
| CN(C)C1CCN(CC#Cc2nn(C3CCCC3)c3nc(NCc4ccccc4)ncc23)C1 (centres unmarked) | enzyme activity, inhibitor, FRET | 10 µM | inhibition | 20% |
| O=C(NCCCC1CCCCC1)c1ccc(CNC(=O)c2cnn(-c3ccccc3)c2C(F)(F)F)cc1 | cell-free assay, competition with immobilised ligand | 0.1 µM | remaining binding | 100% |
| Cc1cnc(NC2CCOCC2)nc1-n1cnc(C(=O)NC(CN)c2cc(F)cc(Cl)c2)c1 (centres unmarked) | enzyme activity, inhibitor, radiometric | 1 µM | remaining activity | 23% |

| SMILES | test | conditions | quantity | result |
| --- | --- | --- | --- | --- |
| O=[N+]([O-])c1cccc2[nH]c(CNc3nc(N4CCOCC4)nc4c3ncn4-c3ccsc3)nc12 | binding, competition with immobilised ligand | 10 µM | binding vs control | 57% |
| CC[C@H](CO)Nc1nc(NCc2ccccc2)c2ncn(C(C)C)c2n1 | cell-free assay | 0.5 µM | remaining signal | 120% |
| C=CC(=O)Nc1cc(Nc2nccc(Nc3cc(Cl)c(F)cc3C(C)(C)O)n2)c(OC)cc1N1CC[C@@H](N(C)C)C1 | enzyme activity, inhibitor | 1 µM | inhibition | 12% |
| CCCOc1ccc(OC)c(F)c1C(=O)c1ccc(C(=O)N[C@@H]2CNC[C@H]2NC(=O)c2ccc3[nH]ncc3c2)cc1 | enzyme activity, inhibitor | 0.75 µM | remaining activity | 34% |
| c1nc2c(Nc3ccc4c(c3)OCCO4)nc(Nc3ccc4c(c3)OCCO4)nc2[nH]1 | enzyme activity, inhibitor | 10 µM | activity vs control | 100% |
| COc1cc(-c2cn(C3CCc4ccccc4N(CC(F)(F)F)C3=O)nn2)ccc1-n1ccc(C)n1 (centres unmarked) | cell-free assay, competition with immobilised ligand | 1 µM | remaining binding | 88% |
| Nc1ncnc2n[nH]c(Nc3ccc(F)cc3)c12 | cell-free assay | 0.5 µM | remaining signal | 91.5% |
| CNC(=O)c1cc(Oc2ccc(NC(=O)Nc3ccc(Cl)c(C(F)(F)F)c3)cc2)ccn1 | enzyme activity, inhibitor | 0.3 µM | inhibition | -15% |
| O=C(Nc1ccc(Oc2ccc(F)cc2)cc1)N1CCc2ncccc2[C@H]1c1ccc(F)cc1 | cell-free assay, competition with immobilised ligand | 1 µM | remaining binding | 95% |
| CC(C)(C)c1nc(-c2cccc(NS(=O)(=O)c3c(F)cccc3F)c2F)c(-c2ccnc(N)n2)s1 | enzyme activity, inhibitor, radiometric | 1 µM | remaining activity | 75% |
| FC(F)(F)Oc1cccc(-c2cnc3ccc(-c4ccncc4)nn23)c1 | enzyme activity, inhibitor, radiometric | 5 µM | activity vs control | 108% |
| CC(C)(C)C(=O)c1sc(NC2CCCCC2)nc1N | enzyme activity, inhibitor | 10 µM | remaining activity | 91% |
| O=C(Nc1cnn(-c2csc(C(=O)NC3COC3)c2)c1)Nc1c(F)cccc1Cl | enzyme activity, inhibitor | 5 µM | remaining activity | 95.4% |
| C[C@@H]1CN(c2cc(-c3n[nH]c4ccc(OC5(C)CC5)cc34)ncn2)C[C@H](C)O1 | cell-free assay, competition with immobilised ligand | 0.1 µM | remaining binding | 89% |
| Oc1cccc(-c2nc(N3CCOCC3)c3oc4ncccc4c3n2)c1 | enzyme activity, inhibitor | 10 µM | remaining activity | 92% |
| O=C(NS(=O)(=O)c1ccc(NCC2CCOCC2)c([N+](=O)[O-])c1)c1ccc(N2CCN(Cc3ccc(C(F)(F)F)cc3-c3ccc(Cl)cc3)CC2)cc1Oc1cnc2[nH]ccc2c1 | cell-free assay, competition with immobilised ligand | 1 µM | remaining binding | 88% |
| CC/C(=N\NC(=O)C(C)Nc1ccccc1)c1ccc(O)c(C)c1O (centres unmarked) | enzyme activity, inhibitor | 0.1 µM | inhibition | 44.6% |
